An excerpt weighted towards active compounds, which were near 3.5% of everything screened.
PAFAH1B3 inh: blocks human PAF acetylhydrolase 1B catalytic subunit 3; recombinant PAFAH1B3, FP-rhodamine probe, fluorescence polarization; inhibition, % at 3.39 µM; 340,000 tested, 0.28% active;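 active = inhibition above the screen-wide average of all tested compounds plus 3 SD, cut at about 25% in these data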
Target sequence (Q15102 whole entry, looked up): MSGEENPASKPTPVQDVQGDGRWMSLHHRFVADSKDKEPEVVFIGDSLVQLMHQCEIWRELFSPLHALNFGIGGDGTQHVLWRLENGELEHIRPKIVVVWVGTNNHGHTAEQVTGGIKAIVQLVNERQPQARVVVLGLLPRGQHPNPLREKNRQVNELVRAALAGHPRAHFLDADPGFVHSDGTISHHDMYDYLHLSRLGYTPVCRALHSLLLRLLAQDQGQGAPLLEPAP
PREPL inhibitor: inhibitors of human prolyl oligopeptidase-like enzyme PREPL; Q4J6C6; recombinant PREPL, fluorescence polarization activity-based probe; inhibition, % at 5.96 µM; 320,000 tested, 0.68% active; AID 2751; in the data active = inhibition above about 43%
PAFAH2 inh: PAFAH2 (human) inhibition | 340,000 tested, 0.99% active | Q99487 | inhibition, % at 3.39 µM | recombinant PAFAH2, FP-rhodamine activity probe, fluorescence polarization;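 active = inhibition above the mean over all tested compounds plus 3 SD, cut at about 30% in these data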;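 note: inhibitors block probe labeling of enzyme so polarization drops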
pPAFAH inh: inhibitors of human plasma PAF acetylhydrolase (pPAFAH); Q13093; recombinant pPAFAH, FP-rhodamine probe fluorescence polarization; 330,000 tested, 1.5% active; inhibition, % at 3.39 µM;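 active = inhibition above the mean inhibition across the screen plus 3 SD, cut at about 25% in these data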;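 note: inhibitors block binding of the rhodamine activity-based probe so polarization drops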
Apaf-1 inh: blocks human Apaf-1 apoptosome activity. AID 489030. reconstituted apoptosome caspase-3 activity, DEVD-Rh110 fluorescence. inhibition, % at 20 µM. 330,000 tested, 0.71% active. O14727; active = inhibition of at least 40% at 20 µM
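System: Apoptosome proteins | Medium: Hepes pH 7.5 with detergent and BSA | Also added: Cytochrome c trigger plus (Z-DEVD)2-Rh110 caspase-3 substrate | Incubation: 30 min compound preincubation, 50 min activation, room temperature | Detection: Rhodamine 110 fluorescence at Ex 480/Em 540 nm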
PAFAH1B2 inh: PAFAH1B2 (human) inhibition; 340,000 tested, 1.2% active; recombinant PAFAH1B2, FP-rhodamine activity probe, fluorescence polarization; inhibition, % at 3.39 µM;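 active = inhibition above the mean of all tested compounds plus 3 SD, cut at about 24% in these data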
Target sequence (P68402 whole entry, looked up): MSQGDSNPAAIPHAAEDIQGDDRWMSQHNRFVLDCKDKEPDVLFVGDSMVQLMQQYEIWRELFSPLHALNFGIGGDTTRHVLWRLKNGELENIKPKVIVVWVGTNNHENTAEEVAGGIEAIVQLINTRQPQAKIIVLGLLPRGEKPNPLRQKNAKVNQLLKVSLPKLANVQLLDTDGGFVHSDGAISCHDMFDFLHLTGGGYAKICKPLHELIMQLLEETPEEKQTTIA
A number is an active result.

How did COc1ccc(C2CC(c3ccc(F)cc3)n3nc(NS(C)(=O)=O)nc3N2)cc1 (centres undefined) do in these assays?
PAFAH1B3 inh: inactive; PREPL inhibitor: inactive; PAFAH2 inh: inactive; pPAFAH inh: inactive; Apaf-1 inh: inactive; PAFAH1B2 inh: inactive

Results for Cc1c(C)c2ccc(OC(C)C(=O)N[C@@H](Cc3c[nH]c4ccccc34)C(=O)O)c(C)c2oc1=O (some centres undefined) ?
PAFAH1B3 inh: inactive; PREPL inhibitor: inactive; PAFAH2 inh: inactive; pPAFAH inh: inactive; Apaf-1 inh: inactive; PAFAH1B2 inh: 24.5

How did CC(C)CC(=NNC(=O)c1ccncc1)c1cc(Cl)ccc1O do in these assays?
PAFAH1B3 inh: inactive; PAFAH2 inh: inactive; PAFAH1B2 inh: 29.2

How did Cc1ccc(S(=O)(=O)N2CCOCC2)cc1NC(=O)COC(=O)CNC(=O)c1ccc(Oc2ccccc2)cc1 do in these assays?
PAFAH1B3 inh: inactive; PREPL inhibitor: inactive; PAFAH2 inh: inactive; pPAFAH inh: 28.4; Apaf-1 inh: inactive; PAFAH1B2 inh: inactive

What do the screens show for `COc1ccc(-c2[nH]ncc2CNCC(C)(C)N2CCOCC2)cc1F`?
PAFAH1B3 inh: inactive; PREPL inhibitor: inactive; PAFAH2 inh: inactive; pPAFAH inh: inactive; Apaf-1 inh: inactive; PAFAH1B2 inh: inactive

How did COc1cc(/C=C2/C(=O)N(c3ccc(C(=O)O)cc3)N=C2C)cc(OC)c1O do in these assays?
PAFAH1B3 inh: inactive; PAFAH2 inh: inactive; Apaf-1 inh: 77.6; PAFAH1B2 inh: inactive

Results for O=C(CSc1nc2ccccc2o1)c1cc2ccccc2oc1=O ?
PAFAH1B3 inh: inactive; PREPL inhibitor: inactive; PAFAH2 inh: inactive; pPAFAH inh: 26; Apaf-1 inh: inactive; PAFAH1B2 inh: inactive

Results for CCC(C)(C)NC(=O)CN(C(=O)CCC(=O)Nc1nccs1)c1cccc(C)c1C ?
PAFAH1B3 inh: inactive; PREPL inhibitor: inactive; PAFAH2 inh: inactive; pPAFAH inh: inactive; Apaf-1 inh: inactive; PAFAH1B2 inh: inactive

How did Cc1ccc(CN2C(=O)[C@H]3Cc4c([nH]c5ccccc45)C(C)(C)N3C2=O)cc1 do in these assays?
PAFAH1B3 inh: inactive; PREPL inhibitor: inactive; PAFAH2 inh: inactive; pPAFAH inh: inactive; Apaf-1 inh: inactive; PAFAH1B2 inh: inactive

How did O=C(O)CONC(=O)c1cc(OCC(F)(F)F)ccc1OCC(F)(F)F do in these assays?
PAFAH1B3 inh: inactive; PREPL inhibitor: inactive; PAFAH2 inh: inactive; pPAFAH inh: inactive; Apaf-1 inh: inactive; PAFAH1B2 inh: inactive

Results for N#Cc1ccc(Cl)cc1NC(=O)CNc1cccc(S(=O)(=O)N2CCCC2)c1 ?
PAFAH1B3 inh: inactive; PAFAH2 inh: inactive; Apaf-1 inh: inactive; PAFAH1B2 inh: inactive

Results for C/C(=N\OCC(=O)Nn1c(C)nc2ccccc2c1=O)c1cccs1 ?
PAFAH1B3 inh: inactive; PREPL inhibitor: inactive; PAFAH2 inh: inactive; pPAFAH inh: inactive; Apaf-1 inh: inactive; PAFAH1B2 inh: inactive

What do the screens show for `CCCCc1cc(=O)oc2cc(C)cc(OCC(=O)NCc3ccccn3)c12`?
PAFAH1B3 inh: inactive; PREPL inhibitor: inactive; PAFAH2 inh: inactive; pPAFAH inh: inactive; Apaf-1 inh: inactive; PAFAH1B2 inh: inactive

How did O=C(N/N=C/c1ccc([N+](=O)[O-])o1)c1ccccc1NS(=O)(=O)c1cccs1 do in these assays?
PAFAH1B3 inh: inactive; PREPL inhibitor: inactive; PAFAH2 inh: inactive; pPAFAH inh: 33.9; Apaf-1 inh: inactive; PAFAH1B2 inh: inactive

How did C[C@H]1CN([C@@H](C)CO)C(=O)c2cc(NS(=O)(=O)c3ccc(F)cc3)ccc2O[C@H]1CN(C)S(=O)(=O)c1cn(C)cn1 do in these assays?
PAFAH1B3 inh: inactive; PREPL inhibitor: inactive; PAFAH2 inh: inactive; pPAFAH inh: 27.9; Apaf-1 inh: inactive; PAFAH1B2 inh: inactive

How did CC(C)(C)OC(=O)NCCCC1=CC2=CC(=O)C(C)(OC(=O)c3ccc(Cl)nc3)C(=O)C2=CO1 (centres undefined) do in these assays?
PREPL inhibitor: inactive; pPAFAH inh: 40.4; Apaf-1 inh: inactive

What do the screens show for `CCCNC(=O)C1CCN(S(=O)(=O)c2ccc(Br)cc2)CC1`?
PAFAH1B3 inh: inactive; PREPL inhibitor: inactive; PAFAH2 inh: inactive; pPAFAH inh: inactive; Apaf-1 inh: inactive; PAFAH1B2 inh: 25

How did Cc1cc(C)c(OCC(=O)OCC(=O)NC2CCC(C)CC2)c(C)c1 (centres undefined) do in these assays?
PAFAH1B3 inh: inactive; PREPL inhibitor: inactive; PAFAH2 inh: inactive; pPAFAH inh: 26.1; Apaf-1 inh: inactive; PAFAH1B2 inh: inactive

Results for COc1ccc(NC(=O)N2CCCC2C(=O)NCc2ccc(C)cc2)cc1 (centres undefined) ?
PAFAH1B3 inh: inactive; PREPL inhibitor: inactive; PAFAH2 inh: inactive; pPAFAH inh: inactive; Apaf-1 inh: inactive; PAFAH1B2 inh: inactive

What do the screens show for `CCCCCCCCn1c2c(c(=N)c3ccccc31)CCC2`?
Apaf-1 inh: inactive

What do the screens show for `COCc1nnc(NC(=O)CCCOc2ccccc2)s1`?
PAFAH1B3 inh: inactive; PREPL inhibitor: inactive; PAFAH2 inh: inactive; pPAFAH inh: 34.4; Apaf-1 inh: inactive; PAFAH1B2 inh: inactive

What do the screens show for `Cc1cccc(C)c1NC(=O)CN(C)C(=O)c1ccccc1SCC(=O)N1CCCC1`?
PAFAH1B3 inh: inactive; PREPL inhibitor: inactive; PAFAH2 inh: inactive; pPAFAH inh: inactive; Apaf-1 inh: 42.0; PAFAH1B2 inh: inactive

How did COc1ccc(S(=O)(=O)Nc2ccc3c(c2)C(=O)N([C@H](C)CO)C[C@H](C)[C@@H](CN(C)S(=O)(=O)c2ccccc2)O3)cc1 do in these assays?
PAFAH1B3 inh: inactive; PREPL inhibitor: inactive; PAFAH2 inh: inactive; pPAFAH inh: inactive; Apaf-1 inh: inactive; PAFAH1B2 inh: 40.4

What do the screens show for `COc1ccc(N2C(=O)C3CCCN3C2=S)cc1` (centres undefined)?
PAFAH1B3 inh: inactive; PREPL inhibitor: inactive; PAFAH2 inh: inactive; pPAFAH inh: inactive; Apaf-1 inh: inactive; PAFAH1B2 inh: inactive

How did CCc1ccccc1NC(=O)Cn1nnc(C(=O)NCc2cccc(OC)c2)c1N do in these assays?
PAFAH1B3 inh: inactive; PREPL inhibitor: inactive; PAFAH2 inh: inactive; pPAFAH inh: inactive; Apaf-1 inh: inactive; PAFAH1B2 inh: inactive

Results for CCCC(C)NC(=O)COC(=O)c1cc(Br)c(Br)s1 (centres undefined) ?
PAFAH1B3 inh: inactive; PREPL inhibitor: inactive; PAFAH2 inh: inactive; pPAFAH inh: inactive; Apaf-1 inh: inactive; PAFAH1B2 inh: inactive

Results for COc1cc(/C=C(/C#N)c2nc3ccccc3[nH]2)ccc1OC(=O)c1ccco1 ?
PAFAH1B3 inh: inactive; PREPL inhibitor: 83.2; PAFAH2 inh: inactive; pPAFAH inh: inactive; Apaf-1 inh: inactive; PAFAH1B2 inh: inactive

Results for C#CCOCCOCCOCCNc1nc(N2CCOCC2)nc(N2CCN(C(=O)CCCCCCCCCCNC(=O)[C@H](CO)n3cc(CCCSC)nn3)CC2)n1 ?
PAFAH1B3 inh: inactive; PREPL inhibitor: inactive; PAFAH2 inh: inactive; pPAFAH inh: inactive; Apaf-1 inh: inactive; PAFAH1B2 inh: inactive

What do the screens show for `O=S(=O)(/N=C(/NS(=O)(=O)c1ccccc1)c1ccccc1)c1ccccc1`?
PAFAH1B3 inh: inactive; PREPL inhibitor: inactive; PAFAH2 inh: inactive; pPAFAH inh: inactive; Apaf-1 inh: inactive; PAFAH1B2 inh: 27.6

Results for N=C1/C(=C\c2ccc(Br)o2)C(=O)N=C2SC(CC(=O)N3CCOCC3)=NN12 ?
PAFAH1B3 inh: inactive; PREPL inhibitor: inactive; PAFAH2 inh: inactive; pPAFAH inh: inactive; Apaf-1 inh: inactive; PAFAH1B2 inh: inactive
